Calls of active or inactive are those of the source. No cut-off for these calls is given here.
Legend:
[1] = target: Translocator protein (Rattus norvegicus, UniProt P16257); assay: Displacement of [3H]PK 11195 from peripheral-type benzodiazepine receptor in rat kidney mitochondrial membranes; type: cell membranes, Membrane
[2] = system: GABA-A receptor / central benzodiazepine receptor (Rattus norvegicus); assay: Displacement of [3H]flumazenil from central benzodiazepine receptor in rat cerebral cortex membranes at 10 uM; details: Membrane
[3] = target: Translocator protein (Rattus norvegicus) (UniProt P16257); assay: Displacement of 2-(2-(4-fluorophenyl)-1H-indol -3-yl)-N-(6-(7-nitrobenzo[c][1, 2,5]oxadiazol-4-ylamino)hexyl )-2-oxoacetamide from peripheral type benzodiazepine receptor in rat C6 glioma cells at 10 uM; type: cell-based
In short: (§1)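 Subconfluent rat C6 glioma cells in DMEM preincubated 30 min with PK 11195 or Ip (10 µM to 100 µM range), then stained with fluorescent PBR ligand at final 10 µM in culture medium, 30 min, 37 °C, 5% CO2. PBS wash, 4% paraformaldehyde fixation, fluorescence microscopy; displacement of cytoplasmic (mitochondrial) staining judged visually.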

[4] = target: Translocator protein (Rattus norvegicus) (UniProt P16257); assay: Displacement of 2-(2-(4-fluorophenyl)-1H-indol -3-yl)-N-(6-(7-nitrobenzo[c][1, 2,5]oxadiazol-4-ylamino)hexyl )-2-oxoacetamide from peripheral type benzodiazepine receptor in rat C6 glioma cells at 50 uM; type: cell-based; in short: as §1

Chain of Translocator protein (Rattus norvegicus) (P16257 whole entry, looked up): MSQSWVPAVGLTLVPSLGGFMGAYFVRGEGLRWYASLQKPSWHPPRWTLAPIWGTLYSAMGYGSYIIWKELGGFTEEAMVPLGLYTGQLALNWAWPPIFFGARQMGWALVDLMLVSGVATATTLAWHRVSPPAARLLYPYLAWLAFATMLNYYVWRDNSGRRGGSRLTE
Chain of Translocator protein (P16257 whole entry, looked up): as above

SMILES	Ki [1] [nM]	inhibition [2] [%]	Activity [3]	Activity [4]
O=C(NCCCCCCNc1ccc([N+](=O)[O-])c2nonc12)C(=O)c1c(-c2ccc(F)cc2)[nH]c2ccccc12	12	< 10		
CCC(C)N(C)C(=O)c1cc2ccccc2c(-c2ccccc2Cl)n1 (stereo unspecified)			Active	
O=C(NCCCCCCNc1ccc([N+](=O)[O-])c2nonc12)C(=O)c1c(-c2ccccc2)[nH]c2ccccc12		< 10		
CCCN(CCC)C(=O)Cc1c(-c2ccc(Cl)cc2)nc2ccc(Cl)cn12 [ALPIDEM]	0.5			
O=C(NCCCCNc1ccc([N+](=O)[O-])c2nonc12)C(=O)c1c(-c2ccccc2)[nH]c2ccccc12	42	< 10		
O=C(NCCNc1ccc([N+](=O)[O-])c2[n-][o+]nc12)C(=O)c1c(-c2ccc(F)cc2)[nH]c2ccccc12	835			
O=C(NCCCCNc1ccc([N+](=O)[O-])c2nonc12)C(=O)c1c(-c2ccc(F)cc2)[nH]c2ccccc12	23	< 10		
O=C(NCCNc1ccc([N+](=O)[O-])c2nonc12)C(=O)c1c(-c2ccccc2)[nH]c2ccccc12	994	< 10		
O=C(NCCCCCCNc1ccc([N+](=O)[O-])c2[n-][o+]nc12)C(=O)c1c(-c2ccccc2)[nH]c2ccccc12	17			
CCCCCCN(CCCCCC)C(=O)C(=O)c1c(-c2ccc(F)cc2)[nH]c2ccccc12			Active	Active
O=C(NCCNc1ccc([N+](=O)[O-])c2nonc12)C(=O)c1c(-c2ccc(F)cc2)[nH]c2ccccc12		< 10		

Reference: ChEMBL document CHEMBL1139846, “New fluorescent 2-phenylindolglyoxylamide derivatives as probes targeting the peripheral-type benzodiazepine receptor: design, synthesis, and biological evaluation” (J Med Chem, 2007)
